# From ChEMBL document CHEMBL1821594, “Synthesis and anticancer evaluation of novel 2-cyclopropylimidazo[2,1-b][1,3,4]-thiadiazole derivatives” (2011)
# Tests used:
# Assay type in all cases: functional
# CCRF-CEM = experiment: Antitumor activity against human CCRF-CEM cells after 48 hrs by SRB assay
# Summary of the method: (§1)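 Cells grown in RPMI 1640 with 5% FBS and 2 mM L-glutamine and seeded at 5000–40,000 cells/well according to doubling time. They were preincubated 24 h at 37 °C, 5% CO2, then exposed to DMSO-solubilized compound for 48 h. Adherent cells were fixed with cold TCA (10% final), suspension cells with 16% final. Stained with 0.4% SRB; absorbance at 515 nm. Percent growth calculated against time-zero and control plates.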
# HL-60(TB) = experiment: Antitumor activity against human HL-60(TB) cells after 48 hrs by SRB assay; settings: HL-60, 48 h
# Summary of the method: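 NCI-60 protocol: cells in RPMI 1640 with 5% FBS and 2 mM glutamine, preincubated 24 h at 37 °C with 5% CO2. Compounds from DMSO stock, tested at 10^-5 M single dose or five 10-fold doses, for 48 h. Suspension cells fixed in settled form (16% TCA final), then SRB stained and read at 515 nm. % growth is calculated against time-zero and control plates; GI50, TGI and LC50 are derived.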
# UACC-62 = experiment: Antitumor activity against human UACC62 cells after 48 hrs by SRB assay; settings: UACC-62, 48 h
# Summary of the method: (§2)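 NCI-60 protocol. Cells were grown in RPMI 1640 with 5% FBS and 2 mM L-glutamine, plated at 5000–40,000 cells/well, and preincubated 24 h at 37 °C, 5% CO2. Time-zero plates were TCA-fixed. Compounds were in DMSO and incubated 48 h. Fixation used cold TCA (final 16% for suspension SR; final 10% for adherent lines 2-7). Plates were stained with 0.4% SRB in 1% acetic acid, solubilized in 10 mM Tris base, and read at 515 nm. Percent growth was calculated from Tz, C and Ti.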
# IGROV-1 = experiment: Antitumor activity against human IGROV1 cells after 48 hrs by SRB assay; settings: IGROV-1, 48 h; summary of the method: as §1
# OVCAR-4 = experiment: Antitumor activity against human OVCAR4 cells after 48 hrs by SRB assay; settings: OVCAR-4, 48 h; summary of the method: as §1
# SK-OV-3 = experiment: Antitumor activity against human SKOV3 cells after 48 hrs by SRB assay; settings: SK-OV-3, 48 h; summary of the method: as §1
# ACHN = experiment: Antitumor activity against human ACHN cells after 48 hrs by SRB assay; summary of the method: as §1
# SN12C = experiment: Antitumor activity against human SN12C cells after 48 hrs by SRB assay; summary of the method: as §1
# UO-31 = experiment: Antitumor activity against human UO31 cells after 48 hrs by SRB assay; settings: UO-31, 48 h; summary of the method: as §2
# PC-3 = experiment: Antitumor activity against human PC3 cells after 48 hrs by SRB assay; settings: PC-3, 48 h; summary of the method: as §1
# DU-145 = experiment: Antitumor activity against human DU145 cells after 48 hrs by SRB assay; settings: DU-145, 48 h; summary of the method: as §1
# MCF7 = experiment: Antitumor activity against human MCF7 cells after 48 hrs by SRB assay; settings: MCF7, 48 h; summary of the method: as §1
# K562 = experiment: Antitumor activity against human K562 cells after 48 hrs by SRB assay; settings: K562, 48 h; summary of the method: as §1
# MOLT-4 = experiment: Antitumor activity against human MOLT4 cells after 48 hrs by SRB assay; settings: MOLT-4, 48 h; summary of the method: as §1
# SR = experiment: Antitumor activity against human SR cells after 48 hrs by SRB assay; summary of the method: as §2
# HOP-62 = experiment: Antitumor activity against human HOP62 cells after 48 hrs by SRB assay; settings: HOP-62, 48 h; summary of the method: as §1
# HOP-92 = experiment: Antitumor activity against human HOP92 cells after 48 hrs by SRB assay; settings: HOP-92, 48 h; summary of the method: as §1
# NCI-H460 = experiment: Antitumor activity against human NCI-H460 cells after 48 hrs by SRB assay; settings: NCI-H460, 48 h; summary of the method: as §1
# HCC 2998 = experiment: Antitumor activity against human HCC2998 cells after 48 hrs by SRB assay; settings: HCC 2998, 48 h; summary of the method: as §1
# HCT-116 = experiment: Antitumor activity against human HCT116 cells after 48 hrs by SRB assay; settings: HCT-116, 48 h; summary of the method: as §1
# HCT-15 = experiment: Antitumor activity against human HCT15 cells after 48 hrs by SRB assay; settings: HCT-15, 48 h; summary of the method: as §1
# SF-539 = experiment: Antitumor activity against human SF539 cells after 48 hrs by SRB assay; settings: SF-539, 48 h; summary of the method: as §1
# SNB-19 = experiment: Antitumor activity against human SNB19 cells after 48 hrs by SRB assay; settings: SNB-19, 48 h; summary of the method: as §1
# SNB-75 = experiment: Antitumor activity against human SNB75 cells after 48 hrs by SRB assay; settings: SNB-75, 48 h; summary of the method: as §1
# U-251 = experiment: Antitumor activity against human U251 cells after 48 hrs by SRB assay; settings: U-251, 48 h; summary of the method: as §2
# MDA-MB-435 = experiment: Antitumor activity against human MDA-MB-435 cells after 48 hrs by SRB assay; settings: MDA-MB-435, 48 h; summary of the method: as §1
# SK-MEL-2 = experiment: Antitumor activity against human SK-MEL-2 cells after 48 hrs by SRB assay; settings: SK-MEL-2, 48 h; summary of the method: as §1
# [1] = read-out: LC50 (the source's name)
smiles,measurement,setting,value
Clc1ccc(-c2nc3sc(C4CC4)nn3c2Br)cc1,GI50,CCRF-CEM,3.66 µM
same,TGI,CCRF-CEM,> 100 µM
same,CC50,CCRF-CEM; [1],> 100 µM
same,GI50,HL-60(TB),3.34 µM
same,TGI,HL-60(TB),> 100 µM
same,CC50,HL-60(TB); [1],> 100 µM
same,GI50,UACC-62,4.36 µM
same,TGI,UACC-62,> 100 µM
same,CC50,UACC-62; [1],> 100 µM
same,GI50,IGROV-1,17.3 µM
same,TGI,IGROV-1,> 100 µM
same,CC50,IGROV-1; [1],> 100 µM
same,GI50,OVCAR-4,12.7 µM
same,TGI,OVCAR-4,82.1 µM
same,CC50,OVCAR-4; [1],> 100 µM
same,GI50,SK-OV-3,35 µM
same,TGI,SK-OV-3,> 100 µM
same,CC50,SK-OV-3; [1],> 100 µM
same,GI50,ACHN,7.07 µM
same,TGI,ACHN,> 100 µM
same,CC50,ACHN; [1],> 100 µM
same,GI50,SN12C,14.3 µM
same,TGI,SN12C,> 100 µM
same,CC50,SN12C; [1],> 100 µM
same,GI50,UO-31,16.4 µM
same,TGI,UO-31,> 100 µM
same,CC50,UO-31; [1],> 100 µM
same,GI50,PC-3,2220 nM
same,TGI,PC-3,> 100 µM
same,CC50,PC-3; [1],> 100 µM
same,GI50,DU-145,19.2 µM
same,TGI,DU-145,> 100 µM
same,CC50,DU-145; [1],> 100 µM
same,GI50,MCF7,8.18 µM
same,TGI,MCF7,> 100 µM
same,CC50,MCF7; [1],> 100 µM
same,GI50,K562,1790 nM
same,TGI,K562,> 100 µM
same,CC50,K562; [1],> 100 µM
same,GI50,MOLT-4,2970 nM
same,TGI,MOLT-4,> 100 µM
same,CC50,MOLT-4; [1],> 100 µM
same,GI50,SR,2900 nM
same,TGI,SR,> 100 µM
same,CC50,SR; [1],> 100 µM
same,GI50,HOP-62,38.1 µM
same,TGI,HOP-62,> 100 µM
same,CC50,HOP-62; [1],> 100 µM
same,GI50,HOP-92,5.59 µM
same,TGI,HOP-92,37.9 µM
same,CC50,HOP-92; [1],> 100 µM
same,GI50,NCI-H460,5.25 µM
same,TGI,NCI-H460,> 100 µM
same,CC50,NCI-H460; [1],> 100 µM
same,GI50,HCC 2998,8.19 µM
same,TGI,HCC 2998,> 100 µM
same,CC50,HCC 2998; [1],> 100 µM
same,GI50,HCT-116,2960 nM
same,TGI,HCT-116,> 100 µM
same,CC50,HCT-116; [1],> 100 µM
same,GI50,HCT-15,2020 nM
same,TGI,HCT-15,> 100 µM
same,CC50,HCT-15; [1],> 100 µM
same,GI50,SF-539,6.78 µM
same,TGI,SF-539,> 100 µM
same,CC50,SF-539; [1],> 100 µM
same,GI50,SNB-19,15.6 µM
same,TGI,SNB-19,> 100 µM
same,CC50,SNB-19; [1],> 100 µM
same,GI50,SNB-75,12.2 µM
same,TGI,SNB-75,51.9 µM
same,CC50,SNB-75; [1],> 100 µM
same,GI50,U-251,4.29 µM
same,TGI,U-251,> 100 µM
same,CC50,U-251; [1],> 100 µM
same,GI50,MDA-MB-435,6.08 µM
same,TGI,MDA-MB-435,> 100 µM
same,CC50,MDA-MB-435; [1],> 100 µM
same,GI50,SK-MEL-2,11 µM
same,TGI,SK-MEL-2,59.3 µM
same,CC50,SK-MEL-2; [1],> 100 µM
